According to ChEMBL document CHEMBL1135987, “Synthesis of new dihydroindeno[1,2-c]isoquinoline and indenoisoquinolinium chloride topoisomerase I inhibitors having high in vivo anticancer activity in the hollow fiber animal model” (2002):
Activity calls are given as the source filed them. The rule behind the calls is not given here.

Experiments:
[1] = Cytotoxicity in CNS SF-539 cell line.; type: functional; settings: Homo sapiens
Outline: (§1)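 NCI screen of roughly 55 human cancer cell lines from diverse tumor origins, tested over 10^-4 to 10^-8 M. GI50 is the concentration giving 50% growth inhibition.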

[2] = test system: Panel (Carcinoma cell lines); experiment: Mean graph mid point for growth inhibition of all human cancer cell lines tested.; type: functional; parameters: unit: µM
Outline: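 NCI screen of roughly 55 human cancer cell lines, test range 10^-4 to 10^-8 M. Mean graph midpoint is the average GI50 over all cell lines successfully tested. GI50 values below or above the range are set to 10^-8 M or 10^-4 M.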

[3] = Cytotoxicity in colon HCT116 cell line.; type: functional; settings: Homo sapiens, HCT-116; outline: as §1
[4] = Cytotoxicity in breast MDA-MB-435 cell line.; type: functional; settings: Homo sapiens; outline: as §1
[5] = Cytotoxicity in melanoma UACC-62 cell line.; type: functional; settings: Homo sapiens; outline: as §1
[6] = Cytotoxicity in prostate DU-145 cell line.; type: functional; settings: Homo sapiens; outline: as §1
[7] = Cytotoxicity in lung HOP-62 cell line.; type: functional; settings: Homo sapiens; outline: as §1
[8] = Cytotoxicity in ovarian OVCAR-3 cell line.; type: functional; settings: Homo sapiens; outline: as §1
[9] = Cytotoxicity in renal SN12C cell line.; type: functional; settings: Homo sapiens; outline: as §1
[10] = target: T1, DNA topoisomerase 1 (Homo sapiens) (UniProt P11387); experiment: DNA topoisomerase I mediated cleavage activity tested up to a concentration of 100 uM; Same activity as compound 1
T1 sequence (whole entry): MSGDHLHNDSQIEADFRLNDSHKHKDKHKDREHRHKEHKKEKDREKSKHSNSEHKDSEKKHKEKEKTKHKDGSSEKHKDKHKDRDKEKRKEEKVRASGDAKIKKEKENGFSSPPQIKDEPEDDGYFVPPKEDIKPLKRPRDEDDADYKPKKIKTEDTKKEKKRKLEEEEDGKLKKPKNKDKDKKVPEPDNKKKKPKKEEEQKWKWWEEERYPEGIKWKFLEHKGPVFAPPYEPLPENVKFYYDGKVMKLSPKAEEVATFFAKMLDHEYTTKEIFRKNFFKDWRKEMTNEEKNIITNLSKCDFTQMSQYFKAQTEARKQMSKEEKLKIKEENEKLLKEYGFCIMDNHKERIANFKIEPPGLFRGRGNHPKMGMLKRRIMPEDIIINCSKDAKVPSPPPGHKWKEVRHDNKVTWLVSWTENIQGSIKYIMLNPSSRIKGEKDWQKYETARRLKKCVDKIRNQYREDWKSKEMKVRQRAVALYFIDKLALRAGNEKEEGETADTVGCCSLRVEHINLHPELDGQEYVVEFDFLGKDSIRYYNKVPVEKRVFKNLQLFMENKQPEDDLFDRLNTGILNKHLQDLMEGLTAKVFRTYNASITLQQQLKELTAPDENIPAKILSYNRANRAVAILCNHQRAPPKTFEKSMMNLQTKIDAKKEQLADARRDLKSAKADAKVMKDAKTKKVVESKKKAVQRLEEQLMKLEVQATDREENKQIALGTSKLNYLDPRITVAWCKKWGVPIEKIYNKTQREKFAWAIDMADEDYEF
Outline: (§2)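 Baculovirus-expressed human recombinant top1 was incubated with a 161 bp PvuII/HindIII fragment of pBluescript SK(-), 3'-end-labeled at the HindIII site with [α-32P]-dCTP (about 50 000 dpm per reaction), and drug up to 100 μM, for 30 min at 22 °C. Reactions were stopped with 0.5% SDS final. Products ran on denaturing 16% polyacrylamide/7 M urea gels at 51 °C. Cleavage was scored semiquantitatively (+, ++, +++) against the parent lead.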

[11] = target: T1, DNA topoisomerase 1 (Homo sapiens); experiment: DNA topoisomerase I mediated cleavage activity tested up to a concentration of 100 uM; Greater activity than compound 1; outline: as §2
[12] = target: T1, DNA topoisomerase 1 (Homo sapiens); experiment: DNA topoisomerase I mediated cleavage activity tested up to a concentration of 100 uM; week activity; outline: as §2
[13] = target: T1, DNA topoisomerase 1 (Homo sapiens); experiment: DNA topoisomerase I mediated cleavage activity tested up to a concentration of 100 uM; outline: as §2
[14] = target: T1, DNA topoisomerase 1 (Homo sapiens); experiment: DNA topoisomerase I mediated cleavage activity tested up to a concentration of 100 uM; Active or inactive; outline: as §2

Row | Compound | GI50 [1] | MGM [2] | GI50 [3] | GI50 [4] | GI50 [5] | GI50 [6] | GI50 [7] | GI50 [8] | GI50 [9] | Activity [10] | Activity [11] | Activity [12] | Activity [13] | Activity [14]
1 | C/C=C(/C=O)CCN1C(=O)c2cc(OC)c(OC)cc2[C@H]2C(=O)c3cc4c(cc3[C@H]21)OCO4 | 210 nM | 0.95 | 250 nM | 4460 nM | 150 nM | 220 nM | 300 nM | 7120 nM | 140 nM | – | – | – | – | –
2 | COc1cc2c(cc1OC)[C@H]1C(=O)c3c(ccc4ccccc34)[C@H]1N(CCCBr)C2=O | – | 2.95 | 4020 nM | 2250 nM | 2390 nM | 2460 nM | 1440 nM | 1970 nM | 2350 nM | – | – | – | – | –
3 | CC[n+]1cc2cc(OC)c(OC)cc2c2c1-c1cc3c(cc1C2)OCO3.[Cl-] | – | 13 | – | – | – | – | – | – | – | Same activity as compound 1 | – | – | – | –
4 | CCCC[n+]1cc2cc(OC)c(OC)cc2c2c1-c1cc3c(cc1C2)OCO3.[Cl-] | 2160 nM | 1.31 | 1580 nM | 1370 nM | 510 nM | 2690 nM | 3060 nM | 280 nM | 430 nM | – | Greater activity than compound 1 | – | – | –
5 | CCOC(=O)CCCN1C(=O)c2cc(OC)c(OC)cc2[C@H]2C(=O)c3cc4c(cc3[C@H]21)OCO4 | – | 7.76 | 1810 nM | 16500 nM | 3040 nM | 3070 nM | 2220 nM | 22000 nM | 2070 nM | – | – | – | – | –
6 | COc1cc2c(cc1OC)[C@H]1C(=O)c3cc4c(cc3[C@H]1N(Cc1ccccc1)C2=O)OCO4 | 380 nM | 1.18 | 540 nM | – | 1840 nM | 550 nM | 2930 nM | 7170 nM | 390 nM | – | – | – | – | –
7 | COc1cc2c(cc1OC)[C@H]1C(=O)c3cc4c(cc3[C@H]1N(CCCN=[N+]=[N-])C2=O)OCO4 | 330 nM | 0.69 | 400 nM | 1270 nM | 290 nM | 330 nM | 360 nM | 1270 nM | 250 nM | – | – | week activity | – | –
8 | C=CCN1C(=O)c2cc(OC)c(OC)cc2[C@H]2C(=O)c3cc4c(cc3[C@H]21)OCO4 | – | 0.98 | – | – | – | – | – | – | – | – | – | – | 0 | –
9 | CCCCN1C(=O)c2cc(OC)c(OC)cc2[C@H]2C(=O)c3cc4c(cc3[C@H]21)OCO4 | 320 nM | 2.14 | 110 nM | 1600 nM | 610 nM | – | 450 nM | 1400 nM | – | – | – | – | – | –
10 | COc1cc2c(cc1OC)[C@H]1C(=O)c3cc4c(cc3[C@H]1N(CCCBr)C2=O)OCO4 | 40 nM | 0.12 | 70 nM | 150 nM | 50 nM | 30 nM | 120 nM | 400 nM | 30 nM | Same activity as compound 1 | – | – | – | –
11 | COc1cc2c(cc1OC)[C@H]1C(=O)c3cc4c(cc3[C@H]1N(CC(F)(F)F)C2=O)OCO4 | 7630 nM | 6.6 | 14400 nM | 7600 nM | 4120 nM | 7500 nM | 34000 nM | 7960 nM | 7870 nM | – | – | – | – | –
12 | COc1cc2c(cc1OC)[C@H]1C(=O)c3cc4c(cc3[C@H]1N(CCCCl)C2=O)OCO4 | 20 nM | 0.11 | 160 nM | 330 nM | 20 nM | 30 nM | 80 nM | 360 nM | 20 nM | – | – | – | – | –
13 | CCN1C(=O)c2cc(OC)c(OC)cc2[C@H]2C(=O)c3cc4c(cc3[C@H]21)OCO4 | – | 0.81 | – | – | – | – | – | – | – | – | – | – | – | inactive
14 | COc1cc2c3c(n(C)c(=O)c2cc1OC)-c1cc2c(cc1C3=O)OCO2 | – | 20 | – | – | – | – | – | – | – | Same activity as compound 1 | – | – | – | –
15 | COC(=O)CCCN1C(=O)c2cc(OC)c(OC)cc2[C@H]2C(=O)c3cc4c(cc3[C@H]21)OCO4 | 710 nM | 1.48 | 340 nM | 2890 nM | 530 nM | 630 nM | 820 nM | 2430 nM | 240 nM | – | – | – | – | –
16 | CCCN1C(=O)c2cc(OC)c(OC)cc2[C@H]2C(=O)c3cc4c(cc3[C@H]21)OCO4 | 440 nM | 0.69 | 390 nM | 1100 nM | 260 nM | 310 nM | 590 nM | 920 nM | 430 nM | – | – | – | – | –
17 | CCC[n+]1cc2cc(OC)c(OC)cc2c2c1-c1cc3c(cc1C2)OCO3.[Cl-] | 1080 nM | 4.1 | 3550 nM | 3370 nM | 2190 nM | 10500 nM | 3980 nM | 1000 nM | 640 nM | – | Greater activity than compound 1 | – | – | –
18 | COc1cc2c(cc1OC)[C@H]1C(=O)c3cc4c(cc3[C@H]1N(CC#N)C2=O)OCO4 | 2120 nM | 3.28 | 600 nM | 9040 nM | 1730 nM | 850 nM | 5420 nM | 2020 nM | 410 nM | – | – | – | – | –
19 | CCCN1Cc2cc(OC)c(OC)cc2[C@@H]2[C@H]1c1cc3c(cc1[C@@H]2O)OCO3 | 21700 nM | 20.9 | 17800 nM | 5800 nM | 18700 nM | 33900 nM | 16000 nM | 6300 nM | – | – | – | – | – | –
20 | COc1cc2c(cc1OC)[C@H]1C(=O)c3c(ccc4ccccc34)[C@H]1N(CCCCl)C2=O | 14700 nM | 4.22 | 6520 nM | 2480 nM | 3730 nM | 5490 nM | 2760 nM | 1930 nM | 11600 nM | – | – | – | – | –
